Laboratory results reported in ChEMBL document CHEMBL1124147 (J Med Chem, 1988).

How the values were obtained:
[1] = target: T1, Muscarinic acetylcholine receptor M2 (Rattus norvegicus, UniProt P10980); assay: Inhibition of [3H]quinuclidinyl benzilate binding to Muscarinic acetylcholine receptor M2 in rat brain membrane; type: cell membranes
T1 sequence (P10980 whole entry): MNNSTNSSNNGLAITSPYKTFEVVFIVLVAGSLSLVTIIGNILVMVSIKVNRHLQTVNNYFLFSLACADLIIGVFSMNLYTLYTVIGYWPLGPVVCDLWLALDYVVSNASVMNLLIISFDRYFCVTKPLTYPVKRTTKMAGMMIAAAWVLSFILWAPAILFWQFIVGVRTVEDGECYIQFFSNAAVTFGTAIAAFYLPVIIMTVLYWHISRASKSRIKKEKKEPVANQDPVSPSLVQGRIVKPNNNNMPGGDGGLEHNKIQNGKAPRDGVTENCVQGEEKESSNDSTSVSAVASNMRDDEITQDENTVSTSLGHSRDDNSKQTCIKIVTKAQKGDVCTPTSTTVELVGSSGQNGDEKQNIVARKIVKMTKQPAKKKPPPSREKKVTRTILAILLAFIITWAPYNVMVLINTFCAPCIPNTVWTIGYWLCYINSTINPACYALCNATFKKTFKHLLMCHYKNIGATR

[2] = target: T1, Muscarinic acetylcholine receptor M2; assay: Inhibition of [3H]quinuclidinyl benzilate binding to Muscarinic acetylcholine receptor M2 of rat heart
[3] = target: Muscarinic acetylcholine receptor; assay: Inhibition of [3H]oxotremorine-M binding to rat brain membrane Muscarinic acetylcholine receptor
[4] = target: T2, Muscarinic acetylcholine receptor M1 (Rattus norvegicus, UniProt P08482); assay: Inhibition of [3H]pirenzepine binding to rat brain membrane Muscarinic acetylcholine receptor M1
T2 sequence (P08482 whole entry): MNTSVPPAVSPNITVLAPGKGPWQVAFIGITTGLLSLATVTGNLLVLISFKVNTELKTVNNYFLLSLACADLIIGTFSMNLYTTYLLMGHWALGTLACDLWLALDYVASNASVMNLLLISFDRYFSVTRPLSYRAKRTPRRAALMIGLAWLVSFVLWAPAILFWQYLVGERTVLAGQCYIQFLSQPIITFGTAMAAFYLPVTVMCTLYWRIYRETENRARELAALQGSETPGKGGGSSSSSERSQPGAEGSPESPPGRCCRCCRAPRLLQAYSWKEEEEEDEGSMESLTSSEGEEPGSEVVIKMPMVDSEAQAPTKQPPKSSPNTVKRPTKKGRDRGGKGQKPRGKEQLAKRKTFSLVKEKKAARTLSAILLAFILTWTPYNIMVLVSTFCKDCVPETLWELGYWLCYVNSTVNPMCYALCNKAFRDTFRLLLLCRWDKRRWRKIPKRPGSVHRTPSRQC

[5] = (§1) Muscarinic agonist index (Ki in [3H]QNB / Ki in [3H]-OXO-M) was determined; type: functional
[6] = M-1 selectivity expressed as M-2/M-1 index (Ki in [3H]-QNB / Ki in [3H]PZ) was determined
Procedure, shortened: (§2)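 Ratio of Ki from [3H]QNB binding in rat heart to Ki from [3H]PZ binding in rat brain membranes. Ki = IC50/(1+[L]/Kd) in both. Heart assay: tissue homogenized with an ultraturrax, 4 mg tissue per assay, QNB Kd 9.1 ± 0.7 pM.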

Cavia porcellus [7] = species: Cavia porcellus; assay: Effective concentration of compound for the agonistic activity on guinea pig ileum; type: functional
Procedure, shortened: (§3)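 Isolated ileum preparation, with the agonist EC50 and the antagonist IC50 read from dose-response curves.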

Cavia porcellus [8] = species: Cavia porcellus; assay: Compound was tested for the antagonistic activity on guinea pig ileum; type: functional; procedure, shortened: as §3
[9] = target: T1, Muscarinic acetylcholine receptor M2; assay: Compound was tested for the inhibition of [3H]quinuclidinyl benzilate binding to Muscarinic acetylcholine receptor M2 in rat brain membrane; type: cell membranes
Cavia porcellus [10] = species: Cavia porcellus; assay: Compound was tested for the agonistic activity on guinea pig ileum; type: functional; procedure, shortened: as §3
[11] = as §1
[12] = M-1 selectivity expressed as M-2/M-1 index (Ki in [3H]QNB / Ki in [3H]-PZ) was determined; type: functional; procedure, shortened: as §2

Structure (SMILES)	IC50 [1] [µM]	IC50 [2] [µM]	IC50 [3] [µM]	IC50 [4] [µM]	M-agonist index [5]	Ratio [6]	EC50 (Cavia porcellus [7]) [µM]	IC50 (Cavia porcellus [8]) [µM]	IC50 [9] [µM]	EC50 (Cavia porcellus [10]) [µM]	M-agonist index [11]	Ratio [12]
CCOC(=O)C1=CCC[S+](C)C1.[Cl-] (configuration not stated)	22	3.9	0.0092	0.4	387	1.2						
Cn1oc2c(c1=O)C[S+](C)CC2.[I-] (configuration not stated)	110	10	0.22	30	81	0.04	9.3	> 6				
CCOc1noc2c1C[S+](C)CC2.[I-] (configuration not stated)		4.9	0.23	0.53	3.3	1.2	> 50	15	4.6			
COC(=O)C1=CCCN(C)C1 [ARECOLINE]							0.15	> 1				
CC(C)Oc1noc2c1C[S+](C)CC2.[I-] (configuration not stated)	4.8	1.8	0.039	0.43	20	0.53	6.2	> 3				
Cn1oc2c(c1=O)CSCC2	> 1000	> 1000	> 1000	> 1000			> 50	> 50				

Results, then the molecule that gave them:

IC50 [1] [µM]	IC50 [2] [µM]	IC50 [3] [µM]	IC50 [4] [µM]	M-agonist index [5]	Ratio [6]	EC50 (Cavia porcellus [7]) [µM]	IC50 (Cavia porcellus [8]) [µM]	IC50 [9] [µM]	EC50 (Cavia porcellus [10]) [µM]	M-agonist index [11]	Ratio [12]	Structure (SMILES)
36	1.6	0.019	4.1	307	0.05	0.84	> 0.4					COc1noc2c1C[S+](C)CC2.[I-] (configuration not stated)
> 1000	> 1000	> 1000	> 1000			> 50	> 50					COc1noc2c1CSCC2
74	9.5	0.043	2.8	279	0.42	8.2	> 3					COc1noc2c1C[N+](C)(C)CC2.[I-]
34	2.5	0.0014	2.6	3930	0.12							COC(=O)C1=CCC[S+](C)C1.[I-] (configuration not stated) [SULFOARECOLINE IODIDE]
2.6	0.44	0.0033	0.25	128	0.22	0.56	> 0.2					C#CCOc1noc2c1C[S+](C)CC2.[I-] (configuration not stated)
38	16	0.028	6.4				> 0.2		0.83	220	0.31	COc1noc2c1CN(C)CC2
